Series [1] can be described thus: Selectivity ratio of CC50 for monkey LLC-MK2 cells to EC50 for trypomastigote stage of Trypanosoma cruzi Y. In kind it is ADME, cell-based. Conditions: read-out: Ratio CC50/EC50.
The nature of series [2]: Selectivity ratio of CC50 for monkey LLC-MK2 cells to IC50 for epimastigote stage of epimastigote stage of Trypanosoma cruzi Y. In kind it is ADME, cell-based. Conditions: read-out: Ratio CC50/IC50.
Series [3] in a line: Selectivity ratio of CC50 for monkey LLC-MK2 cells to IC50 for epimastigote stage of epimastigote stage of Trypanosoma cruzi Y.
The test system of the next series is Leishmania amazonensis. The series is described as follows: Antileishmanial activity against promastigote stage of Leishmania amazonensis WHOM/BR/75/JOSEFA after 72 hrs by hemocytometry. The class given is functional, organism-based.
The subject of series [4] is Trypanosoma cruzi. The series is described as follows: Antitrypanosomal activity against trypomastigote stage of Trypanosoma cruzi Y infected in monkey LLC-MK2 cells after 96 hrs by Pizzi-Brener method. The class given is functional, organism-based.
The nature of series [5]: Selectivity ratio of CC50 for mouse J774A1 cells to IC50 for promastigote stage of Leishmania amazonensis WHOM/BR/75/JOSEFA. The class given is ADME, cell-based, J774.A1. Particulars: read-out: Ratio CC50/IC50.
The nature of series [6]: Selectivity ratio of CC50 to IC50 for promastigote stage of Leishmania amazonensis WHOM/BR/75/JOSEFA. On the set-up: reference not given here.
Series [7] concerns Trypanosoma cruzi. The series is described as follows: Antitrypanosomal activity against epimastigote stage of Trypanosoma cruzi Y after 96 hrs by hemocytometry. In kind it is functional, organism-based. In outline:
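Log-phase parasites (promastigotes 3-day, Warren's medium + 10% FBS, 25°C; epimastigotes 4-day, LIT + 10% FBS, 28°C) seeded at 1 × 10^6 cells/mL with compound (0.1-100 µM; DMSO ≤1%). Promastigotes read at 72 h, epimastigotes at 96 h, by hemocytometer counting. IC50 by nonlinear regression.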

pEC50, pIC50: −log10 of the molar value. A value given as a limit tells only on which side of the number the result lay.

Experimental findings from ChEMBL document CHEMBL3396970, “Synthesis and biological evaluation of novel 2,3-disubstituted quinoxaline derivatives as antileishmanial and antitrypanosomal agents” (Eur J Med Chem, 2015) are described below.

Usually pIC50 stands for the IC50 on a negative log10 scale, so that one unit is a factor of ten. The term pEC50 denotes −log10 of the EC50, conventionally taken in molar units.

On to `CS/C(=C/[N+](=O)[O-])Nc1ccc(N(C)C)cc1`, for which the selectivity ratio was found to be 6 in series [1]; 6.6 in series [2]; 6.6 in series [3]; 18.9 in series [5]; 18.9 in series [6]. The pIC50 was 4.28 with Leishmania amazonensis and 4.50 in the series with Trypanosoma cruzi [7]. In the series on Trypanosoma cruzi [4], this compound showed a pEC50 of 4.46.

With `COc1ccc2nc(-c3ccccc3)c(S(C)(=O)=O)nc2c1`, the selectivity ratio in series [1] was 5.5; in series [2], 9.3; in series [3], 9.3; in series [5], 4.1; in series [6] it was 4.1. Also, the values for the pIC50 with Leishmania amazonensis and with Trypanosoma cruzi [7] were 4.61 and 4.55, respectively. Moreover, in the series on Trypanosoma cruzi [4], the pEC50 was 4.32.

On to `c1ccc(-c2nc3ccccc3nc2-c2ccc(OCCN3CCCCC3)cc2)cc1`, for which the selectivity ratio in series [1] worked out at 1.8; in series [2], 1.8; in series [3], 1.8; in series [5], 29.6; in series [6], 29.6. The pIC50 was 5.72 in the series on Leishmania amazonensis and 4.67 in the series on Trypanosoma cruzi [7]. In the series on Trypanosoma cruzi [4], this compound had a pEC50 of 4.69.

In the case of `COc1ccc2nc(S(C)(=O)=O)c(Cl)nc2c1`, the selectivity ratio is 2.4 in series [1]; 7.5 in series [2]; 7.5 in series [3]; 7.6 in series [5]; 7.6 in series [6]. Further, the pIC50 in the series on Leishmania amazonensis was 5.54; with Trypanosoma cruzi [7] it was 5.51. Besides, the pEC50 in the series with Trypanosoma cruzi [4] was 5.01.

Take `COc1ccc2nc(NC3CCCCC3)c(SC)nc2c1`: the selectivity ratio in series [2] turned out to be 8.5; in series [3], 8.5; in series [5] it was 1.2; in series [6] it was 1.2. Also, the pIC50 in the series with Leishmania amazonensis is 4.53; in the series on Trypanosoma cruzi [7] it was 4.52. Besides, the negative-log EC50 (pEC50) in the series with Trypanosoma cruzi [4] was less than 4.30.

In the case of `CCCCNc1nc2cc(OC)ccc2nc1SC`, the selectivity ratio in series [2] amounted to 1.1; in series [3], 1.1; in series [5], 3.5; in series [6] it was 3.5. The pIC50 in the series with Leishmania amazonensis was 4.52; in the series on Trypanosoma cruzi [7] it was 4.16. Besides, the pEC50 in the series on Trypanosoma cruzi [4] was less than 4.30.

For the compound `COc1ccc2nc(SC)c(NCC(C)C)nc2c1`, the selectivity ratio in series [2] is 0.7; in series [3], 0.7; in series [5] it was 4.7; in series [6] it was 4.7. The pIC50 in the series on Leishmania amazonensis is 4.57; in the series with Trypanosoma cruzi [7], 4.02. The same compound gave a pEC50 in the series on Trypanosoma cruzi [4] of less than 4.30.

Take `COc1ccc2nc(SC)c(NCCC(C)C)nc2c1`: the selectivity ratio in series [2] was found to be 0.7; in series [3], 0.7; in series [5] it was 3.3; in series [6], 3.3. The pIC50 in the series on Leishmania amazonensis is 4.57; in the series on Trypanosoma cruzi [7] it was 4.10. Also, the pEC50 with Trypanosoma cruzi [4] is less than 4.30.

On to `CCCCNc1nc2cc(Br)ccc2nc1SC`, for which the selectivity ratio in series [2] amounted to 0.9; in series [3], 0.9; in series [5], 5.1; in series [6] it was 5.1. Also, the values for the pIC50 in the series on Leishmania amazonensis and with Trypanosoma cruzi [7] were 4.60 and 4.38, respectively. This compound also had a pEC50 in the series with Trypanosoma cruzi [4] of less than 4.30.

As for `COc1ccc2nc(NCC(C)C)c(SC)nc2c1`, the selectivity ratio in series [2] amounted to 1; in series [3] it was 1; in series [5], 6.7; in series [6], 6.7. In addition, the pIC50 was 4.56 with Leishmania amazonensis and 4.16 in the series with Trypanosoma cruzi [7]. The same compound showed a pEC50 in the series with Trypanosoma cruzi [4] of less than 4.30.

In the case of `CCCCNc1nc2cc(Cl)ccc2nc1SC`, the selectivity ratio is 1 in series [2], 1 in series [3], 4.6 in series [5] and 4.6 in series [6]. Further, the negative logarithm of the IC50 (pIC50) was 4.61 in the series with Leishmania amazonensis and 4.20 in the series on Trypanosoma cruzi [7]. For the same compound, the pEC50 with Trypanosoma cruzi [4] was less than 4.30.

Regarding `COc1ccc2nc(N(C)C)c(S(C)(=O)=O)nc2c1`, the selectivity ratio in series [2] was 6.8; in series [3] it was 6.8; in series [5], 4.5; in series [6] it was 4.5. The pIC50 is 4.44 with Leishmania amazonensis and 4.60 in the series on Trypanosoma cruzi [7]. For the same compound, in the series with Trypanosoma cruzi [4], the negative logarithm of the EC50 (pEC50) was less than 4.30.

For the compound `CCCCNc1nc2ccccc2nc1S(C)(=O)=O`, the selectivity ratio is 1.5 in series [1]; 5.5 in series [2]; 5.5 in series [3]; 11.4 in series [5]; 11.4 in series [6]. Besides, the pIC50 is 5.54 with Leishmania amazonensis and 5.36 with Trypanosoma cruzi [7]. Also, the pEC50 in the series with Trypanosoma cruzi [4] is 4.80.

`CS(=O)(=O)c1nc2ccccc2nc1NCCO`: the selectivity ratio in series [1] was 0.8; in series [2] it was 4.4; in series [3] it was 4.4; in series [5] it was 13; in series [6], 13. Moreover, the pIC50 in the series with Leishmania amazonensis was 5.54; in the series with Trypanosoma cruzi [7], 5.38. Besides, the pEC50 in the series with Trypanosoma cruzi [4] is 4.65.

With `CCCCNc1nc2cc(OC)ccc2nc1S(C)(=O)=O`, the selectivity ratio in series [1] turned out to be 2.1; in series [2], 1.6; in series [3], 1.6; in series [5], 5.5; in series [6], 5.5. For the same compound, the pIC50 in the series on Leishmania amazonensis was 4.49; in the series with Trypanosoma cruzi [7], 4.26. Besides, the pEC50 in the series on Trypanosoma cruzi [4] is 4.39.

Regarding `COc1ccc2nc(S(C)(=O)=O)c(NCCO)nc2c1`, the selectivity ratio was determined as 2.6 in series [2], 2.6 in series [3], 3.7 in series [5] and 3.7 in series [6]. Also, the pIC50 with Leishmania amazonensis was 4.16; with Trypanosoma cruzi [7], 4.04. This compound showed a pEC50 in the series on Trypanosoma cruzi [4] of less than 4.30.

Consider `COc1ccc2nc(S(C)(=O)=O)c(NC3CCCCC3)nc2c1`, for which the selectivity ratio in series [1] is 3.3; in series [2] it was 2.7; in series [3], 2.7; in series [5], 6.5; in series [6] it was 6.5. In addition, the pIC50 in the series on Leishmania amazonensis was 4.83; with Trypanosoma cruzi [7], 4.54. In addition, in the series with Trypanosoma cruzi [4], the pEC50 is 4.63.

`COc1ccc2nc(S(C)(=O)=O)c(NCC(C)C)nc2c1`: the selectivity ratio in series [1] turned out to be 3.3; in series [2], 1.5; in series [3] it was 1.5; in series [5] it was 3.6; in series [6], 3.6. Further, the pIC50 was 4.56 with Leishmania amazonensis and 4.26 with Trypanosoma cruzi [7]. The pEC50 in the series with Trypanosoma cruzi [4] was 4.61.

With `COc1ccc2nc(S(C)(=O)=O)c(NCCC(C)C)nc2c1`, the results for the selectivity ratio in series [1], in series [2] and in series [5] were 4.2, 2.6 and 5, respectively. Besides, the pIC50 with Leishmania amazonensis is 4.67; in the series with Trypanosoma cruzi [7], 4.42. In the series on Trypanosoma cruzi [4], this compound had a pEC50 of 4.64.

For `CCCCNc1nc2cc(Cl)ccc2nc1S(C)(=O)=O`, the selectivity ratio in series [1] is 23.8; in series [2] it was 93.4; in series [3] it was 93.4; in series [5], 50.6; in series [6] it was 50.6. In addition, the pIC50 in the series on Leishmania amazonensis was 5.85; in the series on Trypanosoma cruzi [7] it was 5.64. The same compound gave a pEC50 in the series with Trypanosoma cruzi [4] of 5.05.

For `COc1ccc2nc(-c3ccccc3)c(NCCN3CCCCC3)nc2c1`, the selectivity ratio was 3.8 in series [2], 3.8 in series [3], 0.9 in series [5] and 0.9 in series [6]. The pIC50 is 4.30 in the series with Leishmania amazonensis and 4.32 in the series with Trypanosoma cruzi [7]. Besides, the pEC50 with Trypanosoma cruzi [4] is less than 4.30.

For `CCCCNc1nc2cc(OC)ccc2nc1Cl`, the selectivity ratio in series [2] amounted to 7.9; in series [3], 7.9; in series [5] it was 4.4; in series [6], 4.4. For the same compound, the pIC50 with Leishmania amazonensis is 4.44; with Trypanosoma cruzi [7], 4.31. The pEC50 with Trypanosoma cruzi [4] is less than 4.30.

On to `CCCCNc1nc2ccc(OC)cc2nc1NCCCC`, for which the selectivity ratio in series [2] was 3.2; in series [3], 3.2; in series [5], 4.3; in series [6] it was 4.3. The pIC50 in the series on Leishmania amazonensis is 4.68; with Trypanosoma cruzi [7], 4.53. Further, the pEC50 with Trypanosoma cruzi [4] was less than 4.30.

As for `CCCCNc1nc2ccc(OC)cc2nc1NCc1ccccc1`, the selectivity ratio stood at 0.6 in series [2], 0.6 in series [3], 3.6 in series [5] and 3.6 in series [6]. Besides, the pIC50 in the series with Leishmania amazonensis is 4.87; in the series with Trypanosoma cruzi [7], 4.42. For the same compound, the pEC50 with Trypanosoma cruzi [4] was less than 4.30.

For `COc1ccc2nc(Nc3ccccc3)c(Nc3ccccc3)nc2c1`, the selectivity ratio in series [1] was 1.2; in series [2] it was 1; in series [3], 1; in series [5], 4.4; in series [6] it was 4.4. Also, the results for the pIC50 in the series with Leishmania amazonensis and with Trypanosoma cruzi [7] were 5.19 and 4.34, respectively. Also, the pEC50 in the series with Trypanosoma cruzi [4] was 4.42.
